In PubChem BioAssay AID540295 (The Scripps Research Institute Molecular Screening Center, 2011):
About 1,700 (0.47%) of roughly 360,000 compounds were called active.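 How the source made its calls: active means inhibition above its plate's cutoff, the mean of tested wells on that plate plus 3 SD (cut at about 29% in these data); inactive means the rest.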 For the sample, actives were picked, then their nearest neighbours and some compounds at random.

biological target: Melanocortin receptor 4 (Homo sapiens) (UniProt P32245); assay: blockers of MC4R Gs-cAMP response – cell-based, TR-FRET, antagonist arm of biased-ligand search, primary screen (AID 540295); settings: MC4R-expressing cells, MTII-stimulated cAMP, LANCE TR-FRET; at 6.5 µM; active compounds read high;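 further: 0% = Melanotan II alone and 100% = Melanotan II plus saturating MCL0020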
Outline: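 Material: human MC4R-expressing U2OS cells. Probe or stimulus: Melanotan II challenge. Dosing: 6.5 µM single dose. Times: 30-min compound, 1-h challenge, 1-h detection, room temperature. Technique: TR-FRET with Eu-cAMP and labeled anti-cAMP, 671 nm. Replication: singlicate.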

Chain of Melanocortin receptor 4 (Homo sapiens) (P32245 whole entry, looked up): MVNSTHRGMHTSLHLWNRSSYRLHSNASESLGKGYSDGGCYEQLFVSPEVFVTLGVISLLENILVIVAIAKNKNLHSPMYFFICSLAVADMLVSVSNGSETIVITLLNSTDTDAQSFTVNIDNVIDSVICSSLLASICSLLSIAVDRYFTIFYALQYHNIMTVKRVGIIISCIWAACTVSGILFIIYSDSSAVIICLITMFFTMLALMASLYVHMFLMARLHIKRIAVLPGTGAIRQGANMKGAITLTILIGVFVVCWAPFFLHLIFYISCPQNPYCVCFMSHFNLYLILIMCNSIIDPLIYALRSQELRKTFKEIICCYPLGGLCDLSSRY

inhibition, inactive:
O=C(Nc1cc(C(F)(F)F)ccc1Cl)c1cc2nc3c(c(C(F)(F)F)n2n1)CCCC3 2.12%, Cn1cccc1C1(C(F)(F)F)NCCNC1=O (stereo not given) 1.67%, Cc1nnc(N/N=C/c2ccccn2)[nH]c1=O -1.07%, CSc1ccc(C#N)cc1NC(=O)c1ccc(Cl)cc1 2.18%, C=CCn1c2ccccc2c2nnc(SCc3[nH]c(=O)[nH]c3C(=O)CCCCC(=O)OCC)nc21 -12.2%, CCOCCCNC(=O)c1cc2c(=O)n3ccccc3nc2s1 -4.33%, COc1ccc(S(=O)(=O)N(C)CC(=O)NCCCN2CCOCC2)cc1Cl 8.85%, O=C(Nc1nnc(Cc2ccccc2)s1)c1cnccn1 20.4%, O=C(Oc1ccc(-c2nnco2)cc1)c1ccc(F)c(S(=O)(=O)N2CCOCC2)c1 16.3%, O=C(COC(=O)c1cnc(Cl)c(Cl)c1)NCc1ccco1 10.1%, Cc1ccc(OCC(=O)Nc2ccc(N3CCN(C(=O)c4ccco4)CC3)cc2)c(C)c1 12.1%, CC(=O)c1ccc(S(=O)(=O)Nc2ccc(-c3ccc4nncn4n3)cc2)cc1 4.19%, Cc1ccccc1N1CC(C(=O)Nc2ccc3c(c2)OCO3)CC1=O (stereo not given) 8.22%, COc1ccc(CCNC(=O)CSCc2ccc(Br)cc2)cc1OC 1.08%, Cc1ccc(Nc2cc(C)nc3c(C)ccc([N+](=O)[O-])c23)cc1 -5.69%, COc1ccc(/C=C/C(=O)c2c(O)cc(OC)cc2OC)cc1 -19.9%, NC(=O)c1ccc(NC(=O)COC(=O)C(Cc2ccccc2)NC(=O)c2ccccc2)cc1 (stereo not given) 11%, CC(Sc1ccc(S(=O)(=O)N2CCN(C)CC2)cn1)C(=O)NC1CCCC(C)C1C (stereo not given) -2.08%, COc1ccc(/C=N/n2c(C)cc(C)cc2=O)cc1 5.08%, CC(=O)NC12CC3CC(C1)CC(C(=O)N1CCN(C(=O)c4ccco4)CC1)(C3)C2 -0.56%, O=C(Nc1ccccc1C(=O)N1CCCCCC1)c1ccccc1Cl 2.65%, c1ccc(-n2cccc2)c(N2CCCCC2)c1 4.15%, O=C(NCc1ccccc1)C1=C[C@@H](C2CCCCC2)C[C@@H](OCc2ccc(CO)cc2)O1 4.66%, CC1(C)C(=O)Nc2ccccc2N1C(=O)COC(=O)Cn1cnc2ccccc2c1=O 13.1%, CCc1c(C)[nH]c(=S)c(C#N)c1C 14.3%, O=C(O[C@@H]1[C@H](Cc2ccccc2)NS(=O)(=O)[C@H]2C[C@@H]3C=C[C@]12O3)c1ccccc1Br 12%, Brc1ccc(CN2CC[C@H]3C=CCc4cccc(c43)C2)cc1 11.3%, CC(C)N(c1ccccc1)c1ncnc(NCCC(=O)O)c1[N+](=O)[O-] 9.58%, Cc1cc(=O)oc2cc(NC(=O)C3CC(=O)N(Cc4ccccc4)C3)ccc12 (stereo not given) 15.7%, Cc1ccc(C)c(OCCC(=O)OCC(=O)c2ccc3c(c2)NC(=O)CO3)c1 2.21%, Cc1oc2cc(Br)c(O)c(Br)c2c1C(=O)c1ccccc1 0.99%, Cc1ccc(OCC(=O)Nc2cccc3c2CCCC3)cc1C 5.28%, O=C(CN1CCc2ccccc21)NC(c1ccccc1)c1ccccc1 1.1%, CCOc1ccccc1Oc1cn[nH]c1-c1ccc(OC)cc1O 2.19%, N#CC1=C(N)Oc2[nH]c(=S)[nH]c(=O)c2C12C(=O)Nc1ccccc12 (stereo not given) -0.32%, CCOc1ncccc1C(=O)NCCc1ccc(OC)cc1 -0.79%, CC(=O)Nc1ccc(S(=O)(=O)N2CCn3cccc3C2C)cc1 (stereo not given) 1.62%

inhibition, active:
CC(C)(C)OC(=O)N1CCC(NC(=O)c2[nH]cnc2C(=O)N[C@@H](Cc2ccccc2)C(=O)OCc2ccccc2)CC1 35.5%, CC1(C)C(c2cccs2)=[N+]([O-])C2(CCCCC2=O)N1O (stereo not given) 29.8%, O=S(=O)(NCc1ccco1)c1cnc(Cl)c(Cl)c1 44.9%, Cc1ccc(CSc2nnc(-c3cnccn3)n2C)cc1 29.1%, O=C1C(Cl)=C(Oc2ccccc2)C(=O)c2ccccc21 93.5%, Cc1ccc(OCC(=O)Nc2ccc(NC(=O)c3cccs3)cc2)c(C)c1 29.7%, Cc1ccc(S(=O)(=O)CCC(=O)OCC(=O)N(C)Cc2ccccc2)cc1 33.6%, O=C(Nc1ccc(F)c([N+](=O)[O-])c1)C1CC(=O)N(Cc2ccccc2)C1 (stereo not given) 35.5%
